Each block holds one compound with its values, some of them ahead of it.
Experiments:
[1] = tested on: serum IL-1β, IL-6, TNF-α and IFN-γ; test: LPS challenge mouse acute inflammation model; assay type: in vivo, C57BL/6 mice; conditions: oral, 3 days, LPS 300 μg/kg IP
In short: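 Female C57BL/6 mice (6–8 weeks, 18–20 g) were acclimatised for 2 days. LPS 300 μg/kg/day was given IP in 500 μL on days −3, −2 and −1 (n = 8 per LPS group). Test compound (10 or 40 mg/kg/day) was given intragastrically in 500 μL saline 4 h after each LPS dose. Dexamethasone 10 mg/kg/day served as positive control. Saline IP controls had n = 3. Sera were taken 24 h after the last dose for cytokine ELISA.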

[2] = HPLC assay for H2O2-induced drug release; assay type: physicochemical
In short: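 A 10 mM DMSO stock of test compound was diluted to 50 μM final in PBS (10 mM, pH 7.4). H2O2 was added at graded levels (24 h incubation) or at 10 mM (time course), then vortexed. Incubation was at 37 °C in triplicate. Samples taken at intervals were injected directly onto C18 HPLC (70% methanol, 0.5 mL/min, DAD detection). Percent compound came from peak areas against a standard curve.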

[3] = Parallel artificial membrane permeability assay; assay type: physicochemical; conditions: PAMPA
In short: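 Effective permeability (Pe) at pH 7.4 was measured by double-sink PAMPA.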

[4] = Liver microsome stability; assay type: in vitro ADME, rat
In short: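 Rat (CD-1 male) liver microsomes from a 20 mg/mL stock were shaken in PBS at 37 °C for 10 min. Test compound was added from a 0.5 mM DMSO solution, with a 20 μM test level. After 5 min preincubation, the reaction was started with NADPH (6 mM stock). It was quenched with ice-cold acetonitrile at 0, 5, 15, 30 and 45 min. Samples were centrifuged at 5000 rpm for 15 min and supernatants analysed by LC-MS/MS. Ketanserin served as reference.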

RAW264.7 cells [5] = test: Antioxidant capacity; assay type: cell-based, mouse; conditions: LPS (20 ng/mL) treated RAW 264.7 cells
In short: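 RAW264.7 cells were pretreated with LPS (20 ng/mL) for 8 h, then exposed to test compound for a further 16 h. SOD activity, GSH-Px activity, GSH/GSSG ratio and MPO activity were measured in the cells. Data are means ± SEM of 3 independent observations, with one-way ANOVA.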

pH stability in PBS = assay type: physicochemical; conditions: pH 4 to 10, 24 h, 37 °C, 20 μM
In short: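 PBS was adjusted to pH 4–10 with 0.1 M HCl or NaOH. Test compound (20 μM) was incubated at 37 °C for 24 h, in triplicate. Solutions were filtered and injected directly on HPLC three times. Percent remaining came from peak areas.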

[6] = Stability in simulated gastric fluid and simulated intestinal fluid; assay type: in vitro ADME; conditions: after 8 h, 37 °C, 20 μM
In short: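 Test compound (20 μM) was incubated separately in commercial artificial gastric and intestinal juices at 37 °C for various times, in three parallel runs. Proteins were precipitated with methanol, vortexed and centrifuged at 5000 rpm for 5 min. Supernatants were analysed by HPLC (C18, 70% methanol, 0.5 mL/min) from peak areas.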

[7] = In vivo pharmacokinetic assay; design: species or system SD rats; conditions: rat
RAW264.7 cells [8] = test: Inflammatory factors; assay type: cell-based, mouse
In short: (§1)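 RAW264.7 cells were pretreated with LPS (20 ng/mL) for 8 h, then exposed to test compound for 16 h. Total RNA was extracted with TRIzol and reverse-transcribed, followed by real-time qRT-PCR. mRNA was normalised to β-actin and expressed as fold of control. Data are means ± SEM, n = 3 independent observations, one-way ANOVA.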

[9] = molecular target: Keap1-Nrf2 interaction (Keap1 Kelch domain / FITC-9mer Nrf2 peptide) (Homo sapiens, UniProt Q14145); test: Fluorescence polarization; assay type: binding
Plasma stability = assay type: in vitro ADME, rat; conditions: 20 μM, 37 °C
In short: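 Test compound (20 μM) was incubated in plasma at 37 °C for various times, in three parallel runs. Proteins were precipitated with methanol, vortexed and centrifuged at 12,000 rpm for 5 min. Supernatants were analysed by HPLC from peak areas.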

RAW264.7 cells [10] = test: qRT-PCR and Western blot of Nrf2-ARE driven genes in LPS-treated cells; assay type: cell-based, mouse; conditions: 20 ng/mL LPS 8 h
In short: as §1

HepG2-ARE-C8 cells = test: Nrf2/ARE luciferase reporter assay; assay type: cell-based

Sequence of Keap1-Nrf2 interaction (Keap1 Kelch domain / FITC-9mer Nrf2 peptide) (Q14145 322-609): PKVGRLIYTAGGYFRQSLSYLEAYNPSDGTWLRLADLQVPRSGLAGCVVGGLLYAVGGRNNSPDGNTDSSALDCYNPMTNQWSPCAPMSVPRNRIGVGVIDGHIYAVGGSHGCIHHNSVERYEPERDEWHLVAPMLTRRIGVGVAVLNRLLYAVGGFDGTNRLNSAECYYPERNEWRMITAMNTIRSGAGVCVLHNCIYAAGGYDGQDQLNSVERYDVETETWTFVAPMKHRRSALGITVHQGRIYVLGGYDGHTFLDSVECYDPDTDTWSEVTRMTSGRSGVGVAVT

Compound: C[C@@H]1C[C@H]2[C@@H]3CCC4=CC(=O)C=C[C@]4(C)[C@@]3(F)[C@@H](O)C[C@]2(C)[C@@]1(O)C(=O)CO [DXM, Dexamethasone, reference compound]
Anti-inflammation effect on serum pro-inflammatory cytokines ([1]; 10 mg/kg): diminished inflammatory response

Prodrug released to parent compound 2 ([2]; 1 mM H2O2, incubating 24 h, PBS pH 7.4, 37 °C): approximately 60%
Time to complete release to the parent compound 2 ([2]; 10 mM H2O2, PBS pH 7.4, 37 °C): ≤ 3 h
Conversion to parent compound 2 determined by HPLC ([2]; 10 mM H2O2, within 3 h): > 98%
Pe at pH 7.4 [3]: 6.35 10−6 cm/s
Stability in co-incubation with rat liver microsomes [4]: quite stable
Stability to hydrolysis in PBS (pH stability in PBS): relatively stable
Remaining in simulated gastric fluid (SGF) [6]: more than 50%
Remaining in simulated intestinal fluid (SIF) [6]: more than 50%
Cl_F ([7]; I.V. (2 mg/kg)): 18.5 ± 3.9 mL/min/kg
Vz_F ([7]; I.V. (2 mg/kg)): 6.44 ± 4.09 L/kg
Vz_F ([7]; P.O. (10 mg/kg)): 4.79 ± 2.17 L/kg
bioavailability ([7]; male, SD, plasma, oral): 68.1%
CL/F ([7]; male, SD, plasma, po, 10 mg/kg): 26.4 ± 1.14 mL/min/kg
Inhibition against Keap-Nrf2 interaction in the FP assay [9]: no inhibition
Stability in rat plasma (Plasma stability): quite stable
Compound: COc1ccc(S(=O)(=O)Nc2ccc(N(CC(=O)N3CCSC3=O)S(=O)(=O)c3ccc(OC)cc3)c3ccccc23)cc1 [pro2, 4-methoxy-N-(4-((4-methoxyphenyl)sulfonamido)naphthalen-1-yl)-N-(2-oxo-2-(2-oxothiazolidin-3-yl)ethyl)benzenesulfonamide]
Activities of SOD and GSH-Px (RAW264.7 cells [5]): significantly restored the activities
GSH/GSSG ratio and MPO activity (RAW264.7 cells [5]): restored the levels nearly back to normal
LPS-induced elevation of IL-1β and IL-6 protein (RAW264.7 cells [8]; LPS (20 ng/mL) 8 h, Western blot): almost completely suppressed the elevation
mRNA levels of IL-1β and IL-6 (RAW264.7 cells [8]; LPS (20 ng/mL) 8 h, qRT-PCR): significant suppression effects
Suppression of IL-1β, IL-6 and TNF-α production (RAW264.7 cells [8]; LPS (20 ng/mL), culture supernatants, ELISA): obvious superiority in the suppression
Anti-inflammation effect on serum pro-inflammatory cytokines ([1]; 10 mg/kg): comparable therapeutic effects with DXM
Anti-inflammation effect on serum pro-inflammatory cytokines ([1]; 40 mg/kg (high dose)): more potent effects
Transcription of Nrf2 targeted genes (HO-1, NQO1, GCLM mRNA) (RAW264.7 cells [10]; compound 500 nM, qRT-PCR): highly enhanced the transcription
Protein levels of Nrf2 and downstream antioxidant enzymes (RAW264.7 cells [10]; then compound 16 h, Western blot): remarkably accumulated Nrf2 protein and elevated downstream antioxidant enzymes
Relative ARE induction activity under normal conditions (HepG2-ARE-C8 cells; HepG2-ARE-C8 cells, no LPS): nearly inactive
Relative ARE induction activity under various concentrations of LPS (HepG2-ARE-C8 cells; LPS pretreatment 8 h, then compound 200 nM for 12 h): LPS concentration-dependent enhancement of Nrf2-ARE inducing activity

Production of compound 1 from the prodrug in the presence of H2O2 ([2]; H2O2 (10 mM), PBS pH 7.4, 37 °C, UPLC/HRMS): cannot be observed even after 12 h
Inhibition against Keap-Nrf2 interaction in the FP assay [9]: no inhibition
Compound: COc1ccc(S(=O)(=O)N(CC(=O)N2CCSC2=O)c2ccc(N(CC(=O)N3CCSC3=O)S(=O)(=O)c3ccc(OC)cc3)c3ccccc23)cc1 [pro1, N,N'-(naphthalene-1,4-diyl)bis(4-methoxy-N-(2-oxo-2-(2-oxothiazolidin-3-yl)ethyl)benzenesulfonamide)]
